Out of some 2,500 compounds screened, about 1,200 (48%) were called active. So high a share suggests a set chosen from earlier hits. Some of the results follow. Values without a mark were called inactive.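 The calls were made as follows: active = mean activation above the low control average plus 3 SD, as set in the primary screen (cut at about 12% in these data); inactive = the rest.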

The assay addresses Troponin I, cardiac muscle (Homo sapiens) + Troponin T, cardiac muscle (Homo sapiens) + Troponin C, slow skeletal and cardiac muscles (Homo sapiens) (UniProt P19429+P45379+P63316). Nature of the assay: cardiac RTF calcium sensitivity activators, confirmation, biochemical, IANBD-TnC fluorescence, triplicate (AID 504383).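 Also: 0% = DMSO at 0.472 mM calcium and 100% = DMSO at 2.9 mM calcium.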 As to conditions: IANBD-labeled cardiac RTF, Ca2+ sensitivity fluorescence; at 7.2 µM; active compounds read high; scaled from EC20 to saturating calcium; tested at EC20 calcium, 0.472 mM. Put shortly: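 Assay system: labelled regulated thin filament protein complex; schedule: 15 min compound incubation with filaments at 25 °C; benchmarks: low control EC20 calcium, high control EC100 calcium; reagent: Ca2+ 0.472 mM, EC20 level; doses: one dose, 7.2 µM nominal; evaluation: fluorescence gain scaled between EC20 and EC100 calcium controls; signal: filament fluorescence intensity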
Regarding `COc1ccc(CN=C2NC(=O)CC(C(=O)Nc3ccc(F)cc3)S2)cc1` (stereo not drawn), the activation is 10.2%. In the case of `Cc1ccc2c(c1)CCCN2CC(=O)N(C)c1c(N)n(Cc2ccccc2)c(=O)[nH]c1=O` it was 1.27%. As to `CC(C)(Cc1cccc(CC(C)(C)C(=O)O)c1)C(=O)O`, the activation is 12% (active).

With `CCN(CC)c1ccc2cc(-c3nc(-c4cc5ccccc5oc4=O)cs3)c(=O)oc2c1`, the activation was 12% (active). On to `CC1CCCCN1C(=O)Cn1nnc(-c2cccnc2)n1` (stereo not drawn), for which the activation is 5.92%. `CC(C)CCN1C(=O)c2cccc3c(N)ccc(c23)C1=O`: the activation was 15.7% (active). Consider `O=C1N/C(=C\c2ccc(N3CCOCC3)c(F)c2)C(=O)N1Cc1ccccc1`, for which the activation is 5.84%.

`CCOc1ccc(N(C)c2ccc(/C=C3/SC(=S)NC3=O)cc2)cc1`: the activation was 20.5% (active). In the case of `CCC(=O)N1CCN(c2nc(C)nc3sc(C)c(C)c23)CC1` it was 4.34%; in that of `CC(OC(=O)/C(C#N)=C/c1ccc(N(C)C)cc1)C(=O)N(C)c1ccccc1` (stereo not drawn), 17.5% (active). Turning to `CC(=O)N1CCN(S(=O)(=O)c2cccc(C(=O)NNC(=O)c3ccc(Br)cc3)c2)CC1`, the activation is 7.22%.

Consider `CCOCCc1nnc(NC(=O)COC)s1`, for which the activation is 3.67%. For the compound `CCCc1cc(=O)oc2c3c(cc(OCC(=O)N[C@@H](CSC)C(=O)O)c12)OC(C)(C)CC3`, the activation was 42% (active). In the case of `CS(=O)(=O)Nc1ccc(C2=NN(C(=O)CCCC(=O)O)C(c3cccs3)C2)cc1` (stereo not drawn) it was 61.2% (active).

Consider `Cc1cc(C)n2nc3nc4c(cc3c2n1)CCCC4`, for which the activation was 89.3% (active). For the compound `CCOc1cc(C2C(C#N)=C(N)OC(C)=C2C(C)=O)cc(Br)c1O` (stereo not drawn), the activation is 213% (active). With `COc1ccc(Cl)cc1NC(=O)CN(C)C(=O)COc1ccccc1F`, the activation is 4.03%. As for `C[n+]1ccc(/C=C/c2c[nH]c3ccccc23)cc1`, the activation is 45.7% (active). Take `O=c1c(O)c(-c2cccs2)oc2ccc(Cl)cc12`: the activation is 4.87%. In the case of `NC(=O)c1c[nH]c2ccccc12` it was 717% (active); in that of `CN1CCN(CCNC(=O)Nc2ccc(Cl)cc2)CC1`, 13.4% (active); in that of `S=C(NC1CC1)NC1CCCc2ccccc21` (stereo not drawn), 7.09%. Take `CCN1CCN(Cc2c(O)ccc3c2O/C(=C\c2ccc(C)cc2)C3=O)CC1`: the activation is 5.39%.

In the case of `Cc1ccccc1-c1noc(-c2cccs2)n1`, the activation was 24.3% (active). In the case of `CC(=O)c1ccc(NC(=O)CN2C(=O)/C(=C/C=C/c3ccccc3)SC2=S)cc1` it was 13.7% (active); in that of `O=C(CSc1nncc2ccccc12)Nc1ccc(F)cc1`, 170% (active); in that of `O=S(=O)(/N=C(/Nc1nc2ccccc2s1)c1ccccc1)c1ccc(F)cc1`, 11.4%.

`CCOC(=O)/C(=C\C=C1/Sc2cc(OCC)c(OCC)cc2N1CC)C(C)=O`: the activation was 8.28%. On to `C/C(Cn1cnc([N+](=O)[O-])n1)=N\NC(=O)c1cccc(F)c1`, for which the activation is 8.55%. In the case of `Fc1ccc(OCc2nnc(SCCN3CCOCC3)o2)cc1`, the activation is 4.25%. In the case of `CCCN1C=CC(=CC=C(C#N)C#N)C=C1` it was 28% (active); in that of `CC1(C)c2[nH]c3ccccc3c2C[C@H]2C(=O)N(Cc3ccc(F)cc3)C(=O)N21`, 6.36%. Take `CCOc1ccc(NC(=O)COC(=O)CCN2C(=O)C3CC=CCC3C2=O)cc1OCC` (stereo not drawn): the activation is 8.79%. In the case of `CCn1c(Cc2ccccc2)nnc1SCC(=O)OC(C)C`, the activation was 11.8% (active). On to `CC(C)OC(=O)CC(=O)CSc1nc(-c2ccc(F)cc2)cc(-c2ccccc2)c1C#N`, for which the activation was 38.9% (active).

On to `CN(C)C(=O)CN1C(=O)C2CCCCN2C(=O)c2ccccc21` (stereo not drawn), for which the activation is 9.05%. As to `COc1ccccc1C(=O)Nc1ccc(OC(C)C(=O)N2CCOCC2)cc1` (stereo not drawn), the activation is 2020% (active). Consider `Cc1nn(C)c(C(=O)N2CCc3ccccc32)c1Br`, for which the activation is 66.9% (active).

With `COc1ccc(C2C(C#N)=C(N)N(c3cccnc3)C3=C2C(=O)CCC3)cc1Cn1cc([N+](=O)[O-])cn1` (stereo not drawn), the activation is 18.5% (active). In the case of `CC(=O)c1cc(NC(=O)c2ccccc2)c(=O)oc1/C=C/N(C)C` it was 11.2%. In the case of `C[C@H](O)C(=O)C1=Nc2c(nc(N)[nH]c2=O)NC1` it was -0.23%.

In the case of `C=CCOc1ccc(Br)cc1CNCC`, the activation is 29.4% (active). In the case of `O=C(NCc1ccco1)C1CCC(N2C(=O)C3C4CCC(C4)C3C2=O)CC1` (stereo not drawn) it was 6.57%; in that of `Cc1nn(-c2ccccc2)c(Cl)c1C(=O)NC1CCCCC1`, 20.7% (active). On to `CCOC(=O)c1c(/N=C/c2cccc([N+](=O)[O-])c2O)sc(C)c1C`, for which the activation is 7.57%. In the case of `C[C@H]1CCC(=O)N([C@H](CSc2ccc(Br)cc2)Cc2ccccc2)CC1`, the activation is 6.56%.

`O=C(c1ccccc1)N1C(=O)C(c2ccccc2)Oc2ccccc21` (stereo not drawn): the activation was 1.2%.

Turning to `COC(=O)c1c(NC(=O)c2ccnn2C)sc(C)c1C`, the activation was 5.98%.

Turning to `COc1cccc(CNC(=O)C2CCCN(c3nc4ccccc4o3)C2)c1` (stereo not drawn), the activation is 1.39%. `COC(=O)CCc1c(C)c(C(=O)c2cc(F)c(F)c(F)c2F)c2ccccn12`: the activation was -2.54%. In the case of `O=C1C=C(NCc2ccco2)CC(c2ccc(Cl)cc2)C1` (stereo not drawn) it was 4.86%. In the case of `C=CCNC(=S)NNC(=O)c1ccc(OCC(C)C)cc1`, the activation is 4.58%.

Consider `CCN1CC=C2C(C#N)=C(N)C(C#N)(C#N)[C@H](c3cccc(OC)c3OC)[C@H]2C1`, for which the activation is 14.7% (active). Turning to `COCCN(C(=S)Nc1cccc(OC)c1)C1CCN(C(C)=O)CC1`, the activation was 12.8% (active). In the case of `CCOc1ccccc1-c1c2cc(O)c(=O)cc-2oc2cc(O)c(O)cc12` it was 8.3%; in that of `CCCOc1ccc(Cn2c(=O)oc3ccc(C)cc32)cc1OC`, 23.1% (active); in that of `NC(=O)c1cc2ccc(O)cc2oc1=NCc1ccccc1`, 6.57%.

Turning to `CC(CCc1ccc(O)cc1)NCCC(c1ccccc1)c1ccccc1` (stereo not drawn), the activation was 48.6% (active). `N/C(COc1cc(Cl)cc(Cl)c1)=N\O`: the activation was 153% (active).

For `CCc1nc(Nc2ccc(O)cc2)c2oc3ccccc3c2n1`, the activation was 56.6% (active). On to `CCNc1ccc2noc3c2c1C(=O)c1ccccc1-3`, for which the activation is 15.8% (active). As to `CSCC(C)N1CCC(n2nccc2NC(=O)CCCc2ccccc2)CC1` (stereo not drawn), the activation was 162% (active). On to `CCN1CCN(Cc2c(O)ccc3c2O/C(=C\C=C\c2ccccc2OC)C3=O)CC1`, for which the activation is 8.36%. On to `O=C1Nc2ccccc2/C1=C/c1cnc(-c2ccccc2)[nH]1`, for which the activation was 92.3% (active). In the case of `Cc1ccc(/C=C2/NC(=O)N(Cc3ccccc3)C2=O)s1` it was 2.28%; in that of `CCS(=O)(=O)N1Cc2ccccc2CC1C(=O)Nc1ccc(OC)cc1OC` (stereo not drawn), 6.84%.

On to `CCN(CC)S(=O)(=O)c1ccc2[nH]c(=O)[nH]c2c1`, for which the activation was 15.6% (active). `Cc1ccccc1S(=O)(=O)Cc1ccc(C(=O)NCCN(C)Cc2ccccc2)o1`: the activation is 28.6% (active).

The values above are taken from PubChem BioAssay AID504383 (The Scripps Research Institute Molecular Screening Center, 2011).
